Data as given in ChEMBL document CHEMBL1131143, “Predictive models for GABAA/benzodiazepine receptor subtypes: studies of quantitative structure-activity relationships for imidazobenzodiazepines at five recombinant GABAA/benzodiazepine receptor subtypes [alphaxbeta3gamma2 (x = 1-3, 5, and 6)] via comparative molecular field analysis” (J Med Chem, 1998).

Key:
Type in all cases: protein-complex assay
[1] = biological target: T1, GABA-A receptor; alpha-1/beta-3/gamma-2 (Homo sapiens) (UniProt P14867+P18507+P28472); assay: Inhibition of GABA-A benzodiazepine receptor alpha-1-beta-3-gamma-2 subunits at 1 uM
[2] = biological target: T2, GABA-A receptor; alpha-5/beta-3/gamma-2 (Homo sapiens, UniProt P18507+P28472+P31644); assay: Binding affinity for Gamma-aminobutyric acid A receptor alpha-5-beta-3-gamma-2
T2 sequence (P18507 whole entry): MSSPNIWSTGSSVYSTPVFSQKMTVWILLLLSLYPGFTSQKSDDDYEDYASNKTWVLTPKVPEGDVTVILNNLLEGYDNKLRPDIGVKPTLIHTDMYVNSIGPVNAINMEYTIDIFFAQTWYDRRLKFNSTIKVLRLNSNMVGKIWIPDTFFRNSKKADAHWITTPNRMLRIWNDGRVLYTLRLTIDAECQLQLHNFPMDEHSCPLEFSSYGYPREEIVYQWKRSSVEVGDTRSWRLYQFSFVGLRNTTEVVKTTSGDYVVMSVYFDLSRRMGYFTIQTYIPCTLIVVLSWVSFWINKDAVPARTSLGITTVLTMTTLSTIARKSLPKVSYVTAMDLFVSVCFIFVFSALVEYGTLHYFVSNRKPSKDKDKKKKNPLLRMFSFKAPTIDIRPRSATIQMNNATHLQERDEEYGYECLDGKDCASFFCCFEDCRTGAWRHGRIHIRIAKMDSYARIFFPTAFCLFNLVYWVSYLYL
T2 sequence (P28472 whole entry): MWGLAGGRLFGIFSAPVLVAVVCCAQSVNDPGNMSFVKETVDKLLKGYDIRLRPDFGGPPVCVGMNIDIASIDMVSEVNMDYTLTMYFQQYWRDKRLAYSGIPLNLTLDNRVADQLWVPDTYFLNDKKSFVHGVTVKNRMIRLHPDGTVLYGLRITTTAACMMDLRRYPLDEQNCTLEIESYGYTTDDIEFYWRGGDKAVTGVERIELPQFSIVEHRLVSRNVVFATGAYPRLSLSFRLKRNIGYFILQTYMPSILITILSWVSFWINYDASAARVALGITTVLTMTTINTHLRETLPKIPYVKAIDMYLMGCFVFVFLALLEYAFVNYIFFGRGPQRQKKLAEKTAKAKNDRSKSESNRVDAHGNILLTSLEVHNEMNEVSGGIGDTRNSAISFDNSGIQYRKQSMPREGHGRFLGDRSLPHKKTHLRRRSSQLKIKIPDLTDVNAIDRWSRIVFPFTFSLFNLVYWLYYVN
T2 sequence (P31644 whole entry): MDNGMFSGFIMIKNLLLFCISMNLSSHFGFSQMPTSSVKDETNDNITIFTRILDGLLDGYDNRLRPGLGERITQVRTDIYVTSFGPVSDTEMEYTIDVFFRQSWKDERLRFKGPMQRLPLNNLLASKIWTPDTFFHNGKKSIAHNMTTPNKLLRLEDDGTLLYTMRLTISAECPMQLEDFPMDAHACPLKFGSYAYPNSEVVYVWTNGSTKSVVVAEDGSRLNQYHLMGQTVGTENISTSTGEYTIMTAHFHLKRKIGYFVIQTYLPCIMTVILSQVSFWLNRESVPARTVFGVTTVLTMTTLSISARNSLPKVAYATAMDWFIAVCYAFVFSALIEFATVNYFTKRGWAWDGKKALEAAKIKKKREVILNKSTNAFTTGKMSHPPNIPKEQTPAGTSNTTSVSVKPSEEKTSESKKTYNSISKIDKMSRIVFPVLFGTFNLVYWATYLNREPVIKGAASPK

[3] = biological target: GABA-A receptor; alpha-2/beta-3/gamma-2 (Homo sapiens) (UniProt P18507+P28472+P47869); assay: Inhibition of GABA-A benzodiazepine receptor alpha-2-beta-3-gamma-2 subunits at 1 uM
[4] = biological target: T3, GABA-A receptor; alpha-6/beta-3/gamma-2 (Homo sapiens, UniProt P18507+P28472+Q16445); assay: Inhibition of Gamma-aminobutyric acid A receptor alpha-6-beta-3-gamma-2 at 1 uM
Outline: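 Competition binding on Ltk⁻ cells expressing human α6β3γ2, radioligand [³H]Ro 15-4513. Cells scraped into PBS, spun at 3000g, resuspended in 10 mM KH₂PO₄/100 mM KCl pH 7.4. Nonspecific binding with 10⁻⁵ M diazepam; 1 h to equilibrium at 4 °C; filtration, ice-cold buffer wash, scintillation counting.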

[5] = biological target: GABA-A receptor; alpha-3/beta-3/gamma-2 (Homo sapiens) (UniProt P18507+P28472+P34903); assay: Inhibition of GABA-A benzodiazepine receptor alpha-3-beta-3-gamma-2 subunits at 1 uM
[6] = biological target: T4, GABA-A receptor; alpha-2/beta-3/gamma-2 (Homo sapiens, UniProt P18507+P28472+P47869); assay: Binding affinity for alpha-2-beta-3-gamma-2 GABA-A benzodiazepine receptor subunits
T4 sequence (P18507 whole entry): T2 sequence (P18507 whole entry)
T4 sequence (P28472 whole entry): T2 sequence (P28472 whole entry)
T4 sequence (P47869 whole entry): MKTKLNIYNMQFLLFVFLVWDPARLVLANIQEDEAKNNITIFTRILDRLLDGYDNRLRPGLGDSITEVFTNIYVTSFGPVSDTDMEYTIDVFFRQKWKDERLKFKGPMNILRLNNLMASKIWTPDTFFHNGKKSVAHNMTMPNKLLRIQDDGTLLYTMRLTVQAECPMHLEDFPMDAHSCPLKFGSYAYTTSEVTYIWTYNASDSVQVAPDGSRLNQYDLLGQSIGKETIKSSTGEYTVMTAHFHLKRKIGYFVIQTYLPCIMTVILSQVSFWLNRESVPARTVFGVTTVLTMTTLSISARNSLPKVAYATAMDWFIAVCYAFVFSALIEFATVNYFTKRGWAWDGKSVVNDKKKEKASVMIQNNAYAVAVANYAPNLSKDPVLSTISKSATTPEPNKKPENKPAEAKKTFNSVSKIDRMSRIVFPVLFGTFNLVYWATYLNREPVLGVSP

[7] = biological target: T3, GABA-A receptor; alpha-6/beta-3/gamma-2; assay: Binding affinity against Gamma-aminobutyric acid A receptor alpha-6-beta-3-gamma-2
Outline: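 Cells scraped into PBS, spun at 3000g, resuspended in 10 mM KH₂PO₄/100 mM KCl pH 7.4. Nonspecific binding with 10⁻⁵ M diazepam; 1 h to equilibrium at 4 °C; filtration, ice-cold buffer wash, scintillation counting.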

[8] = biological target: T5, GABA-A receptor; alpha-3/beta-3/gamma-2 (Homo sapiens, UniProt P18507+P28472+P34903); assay: Binding affinity against alpha-3-beta-3-gamma-2 GABAA/BzR receptor subtype.
T5 sequence (P18507 whole entry): T2 sequence (P18507 whole entry)
T5 sequence (P28472 whole entry): T2 sequence (P28472 whole entry)
T5 sequence (P34903 whole entry): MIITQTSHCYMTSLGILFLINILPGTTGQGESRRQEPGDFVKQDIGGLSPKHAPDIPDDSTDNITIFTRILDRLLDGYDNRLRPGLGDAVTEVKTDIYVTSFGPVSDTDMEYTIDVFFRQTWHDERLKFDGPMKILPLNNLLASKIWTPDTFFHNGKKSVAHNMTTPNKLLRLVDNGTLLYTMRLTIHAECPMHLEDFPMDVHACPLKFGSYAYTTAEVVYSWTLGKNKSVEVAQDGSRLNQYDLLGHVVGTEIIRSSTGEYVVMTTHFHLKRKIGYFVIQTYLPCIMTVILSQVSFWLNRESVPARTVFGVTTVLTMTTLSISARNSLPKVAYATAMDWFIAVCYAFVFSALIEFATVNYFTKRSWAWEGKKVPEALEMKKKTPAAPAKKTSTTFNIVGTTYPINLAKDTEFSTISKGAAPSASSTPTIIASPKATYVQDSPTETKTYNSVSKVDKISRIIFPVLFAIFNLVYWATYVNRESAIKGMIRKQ

[9] = biological target: T1, GABA-A receptor; alpha-1/beta-3/gamma-2 (Homo sapiens); assay: It is the ratio of Ki value for alpha-1-beta-3-gamma-2 to that of alpha-5-beta-3-gamma-2
[10] = biological target: T6, GABA-A receptor; alpha-1/beta-3/gamma-2 (Homo sapiens, UniProt P14867+P18507+P28472); assay: Binding affinity against alpha-1-beta-3-gamma-2 GABAA/BzR receptor subtype.
T6 sequence (P14867 whole entry): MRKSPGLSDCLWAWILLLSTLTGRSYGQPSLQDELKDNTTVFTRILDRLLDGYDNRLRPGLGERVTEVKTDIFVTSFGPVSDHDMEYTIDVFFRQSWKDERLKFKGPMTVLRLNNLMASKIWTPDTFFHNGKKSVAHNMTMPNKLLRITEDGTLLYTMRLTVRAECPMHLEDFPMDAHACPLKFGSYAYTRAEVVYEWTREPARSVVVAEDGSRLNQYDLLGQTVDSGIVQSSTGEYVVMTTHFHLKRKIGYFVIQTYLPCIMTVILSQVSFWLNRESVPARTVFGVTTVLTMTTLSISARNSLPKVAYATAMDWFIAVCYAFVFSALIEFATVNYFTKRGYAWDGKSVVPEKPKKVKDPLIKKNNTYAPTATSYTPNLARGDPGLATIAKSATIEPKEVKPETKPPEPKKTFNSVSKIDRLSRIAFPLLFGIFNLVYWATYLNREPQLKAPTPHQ
T6 sequence (P18507 whole entry): T2 sequence (P18507 whole entry)
T6 sequence (P28472 whole entry): T2 sequence (P28472 whole entry)

[11] = biological target: T4, GABA-A receptor; alpha-2/beta-3/gamma-2; assay: Binding affinity tested against alpha-2-beta-3-gamma-2 GABAA/BzR receptor subtype.

T3 sequence (Q16445 whole entry, one chain of several): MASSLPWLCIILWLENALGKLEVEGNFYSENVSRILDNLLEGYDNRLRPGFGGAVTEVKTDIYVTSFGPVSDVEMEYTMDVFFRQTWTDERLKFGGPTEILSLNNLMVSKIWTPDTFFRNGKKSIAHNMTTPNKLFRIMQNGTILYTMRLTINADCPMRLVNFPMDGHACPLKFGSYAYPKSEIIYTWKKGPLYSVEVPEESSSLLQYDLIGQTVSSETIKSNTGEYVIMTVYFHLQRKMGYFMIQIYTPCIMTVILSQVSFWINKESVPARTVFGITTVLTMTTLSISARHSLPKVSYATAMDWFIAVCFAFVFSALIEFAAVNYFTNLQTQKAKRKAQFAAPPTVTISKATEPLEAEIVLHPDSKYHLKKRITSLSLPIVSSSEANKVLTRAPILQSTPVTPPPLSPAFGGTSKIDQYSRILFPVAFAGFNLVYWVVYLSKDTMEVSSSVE

| SMILES | inhibition [1] [%] | Ki [2] [nM] | inhibition [3] [%] | inhibition [4] [%] | inhibition [5] [%] | Ki [6] [nM] | Ki [7] [nM] | Ki [8] [nM] | Ratio [9] | Ki [10] [nM] | Ki [11] [nM] |
| --- | --- | --- | --- | --- | --- | --- | --- | --- | --- | --- | --- |
| C#Cc1ccc2c(c1)C(=O)N1CCC[C@H]1c1c(-c3nc(-c4ccccc4)no3)ncn1-2 | 33 | 455 | 26 | 4 | 19 |  |  |  |  |  |  |
| CCOC(=O)c1ncn2c1CN(C)C(=O)c1cc(Br)ccc1-2 |  |  |  |  |  | 27 | 22 | 13 |  |  |  |
| C#Cc1ccc2c(c1)C(=O)N1CC[C@H]1c1c(-c3nc(-c4ccccc4)no3)ncn1-2 | 10 | 374 | 29 | 14 | 15 |  |  |  |  |  |  |
| CCOC(=O)c1ncn2c1[C@@H]1CCN1C(=O)c1cc(Br)ccc1-2 |  | 0.3 |  |  |  |  | 31 | 6.7 | 56 | 17 | 13 |
